Source: PubChem BioAssay
Results filed as inconclusive are left out.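 How the source made its calls, unless noted: active means growth inhibition above 25% in both replicates, a cutoff set 3 SD above the mean; inconclusive means above 25% in only one replicate; inactive means the rest.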

Tests used:
[1] = OD615 S. cerevisiae growth inhibition, permissive medium, pilot counter-assay, permissive growth control for S. cerevisiae lifespan shortening project (AID 705); conditions: OD615, 24 h, at 10 µM, active compounds read high
Summary of the method: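 System: S. cerevisiae with engineered DeaD lifespan system / Measured by: absorbance (optical density) at 615 nm / Read-out: reduction in yeast growth (OD615) / Times: 4 h cell pre-growth, 24 h exposure at 30 °C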

[2] = Restrictive medium S. cerevisiae growth inhibition, OD615, pilot screen of yeast lifespan reduction project, restrictive growth control (AID 706;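 active means growth inhibition above a set limit, 3 SD over mean compound inhibition, in both replicates, cut at about 43% in these data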;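 further: modified DeaD lifespan yeast strain shifted to restrictive glucose medium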); conditions: OD615, 48 h, at 10 µM, active compounds read high
Summary of the method: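 System: Engineered S. cerevisiae DeaD strain | Buffer or medium: Glucose-based CSMM-D restrictive medium | Schedule: 4 h pre-incubation, 48 h exposure at 30 °C | Technique: Optical density at 615 nm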

[3] = viability gain of MRP-1-high H69AR cells under doxorubicin, pilot screen, MRP-1 activator project, CellTiter-Glo, duplicate (AID 807;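 active means viability increase at or above a cutoff of the median across tested compounds plus 3 SD, cut at about 8.5% in these data, passing the limit was not always enough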;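 further: compound pretreatment 18-22 h then 72 h combined with doxorubicin; 0% = doxorubicin alone and 100% = vehicle without doxorubicin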); conditions: H69AR viability with doxorubicin, CellTiter-Glo luminescence; at 10 µM; active compounds read high
[4] = growth suppression of beta-catenin knockout HCT116, pilot screen, human colon tumor cells (AID 823;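 active means cell viability at or below a set limit in both duplicate runs, the limit being the all-compound median minus 4 SD, cut at about 23% in these data, passing the limit was not always enough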;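 further: 0% = wells killed by 20 µM Hyamine and 100% = untreated DMSO cell wells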); conditions: CellTiter-Glo, 60 h, at 10 µM, active compounds read low
[5] = growth suppression of PTEN-deleted HCT116, pilot screen, cell-based, HCT116 clonal line, CellTiter-Glo (AID 824;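 active means viability at or below 27.92% in each of two runs, the all-compound median minus 4 SD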;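 further: 0% = 20 µM Hyamine control and 100% = vehicle cell control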); conditions: 60 h, at 10 µM, active compounds read low
[6] = inhibitors of the yeast RAM network, pilot screen, dse1pr::URA3 reporter, 5-FOA selection (AID 869;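 active means inhibition over a set limit, the all-compound mean plus 3 SD, in both replicate runs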;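 further: 0% = DMSO wells with no growth and 100% = 10 µM 1-NA-PP1 with full growth; RAM network block rescues cells from 5-FOA so hits raise OD615 growth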); conditions: S. cerevisiae dse1pr::URA3 5-FOA growth, OD615, 2 d; at 10 µM; active compounds read high; strain carries analog-sensitive mutant Cbk1 kinase
[7] = RAM signaling pathway blockade in yeast – S. cerevisiae, Pdr1DBD-CYC8 efflux-inhibited sensitized strain, primary screen (AID 1298;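 active means RAM network inhibition above 8.4% in each of two replicates, 3 SD over the compound average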;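 further: 0% = DMSO untreated cells without growth and 100% = 10 µM 1-NA-PP1 full growth; higher means more yeast growth rescued from 5-FOA killing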); conditions: S. cerevisiae cbk1-as DSE1-URA3 strain, 5-FOA growth OD615, 2 d; at 50 µM; active compounds read high

O=C(Cn1cc2c(n1)CCCCC2)N1CCCCC1
inactive: growth inhibition [1] -4.8% | growth inhibition [2] -5.9% | viability increase [3] -0.82% | viability [4] 98.5% | viability [5] 92.4% | inhibition [6] 1.23% | RAM network inhibition [7] -2.24%

CCCCSC1=C(C#N)C(c2ccccc2C)CC(=O)N1 (configuration not stated)
inactive: growth inhibition [1] -14.2% | growth inhibition [2] 3.23% | viability increase [3] -2.96% | viability [4] 95.1% | viability [5] 79.6% | inhibition [6] 1.03% | RAM network inhibition [7] 5.84%

O=C1C2C(c3ccccc3)C=CC(c3ccccc3)C2C(=O)N1CCO (configuration not stated)
inactive: growth inhibition [1] -10.9% | growth inhibition [2] -8.43% | viability increase [3] -3.35% | viability [4] 94.7% | viability [5] 95.3% | inhibition [6] 0.33% | RAM network inhibition [7] 4.03%

O=C(CCCSc1nc2sc3c(c2c(=O)[nH]1)CCC3)NCCCO
inactive: growth inhibition [1] -8.91% | growth inhibition [2] 6.12% | viability increase [3] 0.57% | viability [4] 102% | viability [5] 99.8% | inhibition [6] 0.14% | RAM network inhibition [7] 1.44%

COc1ccccc1-c1nnc(NC(=O)c2ccccc2F)o1
inactive: growth inhibition [1] -16.6% | growth inhibition [2] -17.1% | viability increase [3] -5.55% | viability [4] 88.3% | viability [5] 89.7% | inhibition [6] 1.22% | RAM network inhibition [7] 0.16%

CC1CCCN(c2nc3c(c(=O)[nH]c(=O)n3C)n2CCSc2ncccn2)C1 (configuration not stated)
inactive: growth inhibition [1] -2.51% | growth inhibition [2] 2.04% | viability increase [3] -3.17% | viability [4] 97% | viability [5] 96.8% | inhibition [6] 1.14% | RAM network inhibition [7] 2.7%

O=C(O)CCCNS(=O)(=O)c1ccc(F)cc1
inactive: growth inhibition [1] -5.7% | growth inhibition [2] -0.905% | viability increase [3] -1.33% | viability [4] 105% | viability [5] 101% | inhibition [6] 1.14% | RAM network inhibition [7] 0.11%

Cc1ccc(-c2nc(CS(=O)(=O)CC(=O)NCCCN3CCN(C)CC3)c(C)o2)cc1
inactive: growth inhibition [1] -9.1% | growth inhibition [2] -15.2% | viability increase [3] 0.53% | viability [4] 89.4% | viability [5] 94.7% | inhibition [6] 1.34% | RAM network inhibition [7] -0.16%

Cc1ccc(C(=O)NCCn2cc(SCC(=O)Nc3nnc(C)s3)c3ccccc32)cc1
inactive: growth inhibition [1] 5.58% | growth inhibition [2] 24.1% | viability increase [3] 2.91% | viability [4] 62.5% | viability [5] 81.3% | inhibition [6] 1.07% | RAM network inhibition [7] 0.63%

COc1ccc(C(=O)N2CCN(S(=O)(=O)c3ccc(C)cc3C)CC2)cc1OC
inactive: growth inhibition [1] -11.3% | growth inhibition [2] -13.3% | viability increase [3] 0.12% | viability [4] 93.2% | viability [5] 90.3% | inhibition [6] 1.12% | RAM network inhibition [7] 2.18%

CCOC(=O)N1CCN(S(=O)(=O)c2cccc3nonc23)CC1
inactive: growth inhibition [1] -9.77% | growth inhibition [2] -27.6% | viability increase [3] -1.56% | viability [4] 90.5% | viability [5] 92.2% | inhibition [6] 1.68% | RAM network inhibition [7] 5.47%

CCC/C(=C1/C(=O)CC(C)(C)C(C(=O)OC)C1=O)N1CCCC1 (configuration not stated)
inactive: growth inhibition [1] -4.46% | growth inhibition [2] 5.2% | viability increase [3] -1.41% | viability [4] 95.1% | viability [5] 97.5% | inhibition [6] 1.51% | RAM network inhibition [7] -2.05%

CC(=O)N(c1ccccc1)C1SC(=O)N(c2ccccc2)C1=O (configuration not stated)
inactive: growth inhibition [1] -15.9% | growth inhibition [2] -9.37% | viability increase [3] -0.06% | viability [4] 97.9% | viability [5] 99.7% | inhibition [6] 3.73% | RAM network inhibition [7] 6.65%

O=C(CCC1CCCC1)c1c(O)c2ccccc2oc1=O
inactive: growth inhibition [1] 0.51% | growth inhibition [2] 13.6% | viability increase [3] -2.11% | viability [4] 69.4% | viability [5] 67.7% | inhibition [6] 0.63% | RAM network inhibition [7] -1.56%

O=C(C(Cc1ccccc1)n1cccc1)N1CCc2ccccc21 (configuration not stated)
inactive: growth inhibition [1] -16.3% | growth inhibition [2] -9.65% | viability increase [3] -3.05% | viability [4] 81.2% | viability [5] 68.2% | inhibition [6] 2.29% | RAM network inhibition [7] 3.93%

Cc1nnc(Sc2nc3c(c(=O)[nH]c(=O)n3C)n2Cc2ccccc2)s1
inactive: growth inhibition [1] -11.6% | growth inhibition [2] -12.4% | viability increase [3] -0.33% | viability [4] 101% | viability [5] 103% | inhibition [6] 1.61% | RAM network inhibition [7] 0.73%
